Reference: ChEMBL document CHEMBL4118021, “Studies of TAK1-centered polypharmacology with novel covalent TAK1 inhibitors” (Bioorg Med Chem, 2017)
The source made the active and inactive calls. No cut-off for these calls is given here.

Key:
[1] = target: Nuclear pore complex protein Nup155 (Homo sapiens) (UniProt O75694); assay: Binding affinity to NUP155 in human NCI-H23 cells at 1 uM by mass spectrometry based pull down assay; format: cell-based
[2] = target: T1, 80S Ribosome (Homo sapiens) (UniProt P08865+P42677+P62753+P15880+P23396+P61247+P62701+P22090+P46782+P62081+P62241+P46781+P46783+P62280+P25398+P62277+P62263+P62841+P62244+P62249+P08708+P62269+P39019+P60866+P63220+P62266+P62847+P62851+P62854+P62979+P62857+P62273+P62861+P39023+P36578+P46777+Q02878+P18124+P62424+P62917+P32969+P27635+P62906+P62913+P30050+P26373+P40429+P50914+P61313+P18621+Q07020+Q02543+P84098+P46778+P35268+P62829+P62750+P83731+P61254+P61353+P46776+P46779+P47914+P62888+P62899+P62910+P49207+P42766+P18077+Q9Y3U8+P83881+P61927+P61513+P63173+P62891+P62945+P05388+P05386); assay: Binding affinity to RPS24 in human NCI-H23 cells at 1 uM by mass spectrometry based pull down assay; format: cell-based
[3] = target: T1, 80S Ribosome (Homo sapiens); assay: Binding affinity to RPL35A in human NCI-H23 cells at 1 uM by mass spectrometry based pull down assay; format: cell-based
[4] = target: T2, Serine/threonine-protein kinase Nek9 (Homo sapiens) (UniProt Q8TD19); assay: Binding affinity to NEK9 in human NCI-H358 cells at 1 uM by mass spectrometry based pull down assay; format: cell-based
T2 sequence (whole entry): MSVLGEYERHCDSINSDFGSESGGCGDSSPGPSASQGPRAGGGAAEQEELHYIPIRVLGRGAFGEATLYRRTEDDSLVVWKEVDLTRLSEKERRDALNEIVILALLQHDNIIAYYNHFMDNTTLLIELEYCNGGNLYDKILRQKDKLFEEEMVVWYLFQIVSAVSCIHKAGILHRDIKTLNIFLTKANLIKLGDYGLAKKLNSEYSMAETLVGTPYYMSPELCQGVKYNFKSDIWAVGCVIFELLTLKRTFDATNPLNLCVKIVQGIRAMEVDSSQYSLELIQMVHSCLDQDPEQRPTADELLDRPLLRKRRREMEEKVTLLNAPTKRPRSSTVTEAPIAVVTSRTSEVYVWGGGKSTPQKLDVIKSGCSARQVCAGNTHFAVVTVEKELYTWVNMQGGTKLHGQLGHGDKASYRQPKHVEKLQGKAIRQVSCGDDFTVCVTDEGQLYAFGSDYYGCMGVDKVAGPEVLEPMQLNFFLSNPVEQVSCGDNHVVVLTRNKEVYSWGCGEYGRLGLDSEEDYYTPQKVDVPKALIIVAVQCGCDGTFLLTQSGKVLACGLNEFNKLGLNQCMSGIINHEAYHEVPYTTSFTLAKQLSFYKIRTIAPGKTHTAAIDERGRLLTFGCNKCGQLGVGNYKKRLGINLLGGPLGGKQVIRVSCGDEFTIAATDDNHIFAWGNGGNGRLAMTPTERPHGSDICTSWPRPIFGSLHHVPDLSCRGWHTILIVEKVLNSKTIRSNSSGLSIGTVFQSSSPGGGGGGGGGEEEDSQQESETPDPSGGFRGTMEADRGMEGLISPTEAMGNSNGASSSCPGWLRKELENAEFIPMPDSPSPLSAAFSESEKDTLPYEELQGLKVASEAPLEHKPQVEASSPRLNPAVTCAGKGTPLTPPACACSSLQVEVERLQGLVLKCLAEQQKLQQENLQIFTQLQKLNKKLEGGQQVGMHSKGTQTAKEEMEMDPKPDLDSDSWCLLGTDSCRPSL

[5] = target: Amidophosphoribosyltransferase (Homo sapiens) (UniProt Q06203); assay: Binding affinity to PPAT in human NCI-H358 cells at 1 uM by mass spectrometry based pull down assay; format: cell-based
Amidophosphoribosyltransferase (Homo sapiens), sequence (Q06203 whole entry): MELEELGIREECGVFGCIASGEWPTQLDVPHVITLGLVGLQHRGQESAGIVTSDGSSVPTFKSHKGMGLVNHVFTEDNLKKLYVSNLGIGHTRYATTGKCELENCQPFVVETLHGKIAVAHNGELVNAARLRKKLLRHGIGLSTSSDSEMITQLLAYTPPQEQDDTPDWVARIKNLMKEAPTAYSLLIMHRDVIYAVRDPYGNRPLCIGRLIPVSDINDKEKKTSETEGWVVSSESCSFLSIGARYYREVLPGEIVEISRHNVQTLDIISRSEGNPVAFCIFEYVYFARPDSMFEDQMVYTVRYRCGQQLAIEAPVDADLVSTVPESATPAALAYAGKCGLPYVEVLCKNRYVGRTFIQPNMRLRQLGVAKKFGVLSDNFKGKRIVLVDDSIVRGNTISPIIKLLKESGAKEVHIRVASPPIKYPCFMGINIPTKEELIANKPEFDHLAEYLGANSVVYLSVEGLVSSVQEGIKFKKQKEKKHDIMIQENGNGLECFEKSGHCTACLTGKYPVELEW

[6] = target: Replication factor C subunit 5 (Homo sapiens) (UniProt P40937); assay: Binding affinity to RFC5 in human NCI-H358 cells at 1 uM by mass spectrometry based pull down assay; format: cell-based
Replication factor C subunit 5 (Homo sapiens), sequence (P40937 whole entry): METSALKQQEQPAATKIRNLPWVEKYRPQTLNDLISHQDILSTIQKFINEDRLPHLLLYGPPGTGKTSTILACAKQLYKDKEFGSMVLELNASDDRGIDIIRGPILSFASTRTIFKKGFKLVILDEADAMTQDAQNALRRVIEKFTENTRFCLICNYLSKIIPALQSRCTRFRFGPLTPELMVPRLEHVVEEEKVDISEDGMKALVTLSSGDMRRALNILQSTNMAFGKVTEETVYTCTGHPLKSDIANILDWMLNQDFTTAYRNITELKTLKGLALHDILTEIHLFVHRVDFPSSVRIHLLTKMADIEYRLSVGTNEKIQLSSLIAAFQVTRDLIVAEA

Plastin-2 (Homo sapiens) = Plastin-2 (Homo sapiens) (UniProt P13796); assay: Binding affinity to LCP1 in human NCI-H358 cells at 1 uM by mass spectrometry based pull down assay; format: cell-based
Plastin-2 (Homo sapiens), sequence (P13796 whole entry): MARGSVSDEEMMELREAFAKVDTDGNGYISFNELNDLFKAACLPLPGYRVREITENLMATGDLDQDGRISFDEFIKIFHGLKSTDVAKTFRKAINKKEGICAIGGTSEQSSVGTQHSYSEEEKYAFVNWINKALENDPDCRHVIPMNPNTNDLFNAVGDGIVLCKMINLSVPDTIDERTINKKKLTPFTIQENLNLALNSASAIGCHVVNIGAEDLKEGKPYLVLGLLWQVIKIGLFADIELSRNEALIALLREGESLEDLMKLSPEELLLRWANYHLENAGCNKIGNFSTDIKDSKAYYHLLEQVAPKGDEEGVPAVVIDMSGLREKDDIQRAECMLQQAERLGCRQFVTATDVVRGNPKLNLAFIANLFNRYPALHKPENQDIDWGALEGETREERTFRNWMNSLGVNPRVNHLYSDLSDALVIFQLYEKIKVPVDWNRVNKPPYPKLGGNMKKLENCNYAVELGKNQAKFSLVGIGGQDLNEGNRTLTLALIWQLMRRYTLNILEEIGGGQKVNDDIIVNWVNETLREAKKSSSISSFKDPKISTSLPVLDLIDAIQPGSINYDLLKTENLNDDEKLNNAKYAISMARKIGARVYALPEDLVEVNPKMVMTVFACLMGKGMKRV

[7] = target: Tubulin beta-2A chain (Homo sapiens) (UniProt Q13885); assay: Binding affinity to TUBB2A in human NCI-H358 cells at 1 uM by mass spectrometry based pull down assay; format: cell-based
Tubulin beta-2A chain (Homo sapiens), sequence (Q13885 whole entry, the tested form may be a part): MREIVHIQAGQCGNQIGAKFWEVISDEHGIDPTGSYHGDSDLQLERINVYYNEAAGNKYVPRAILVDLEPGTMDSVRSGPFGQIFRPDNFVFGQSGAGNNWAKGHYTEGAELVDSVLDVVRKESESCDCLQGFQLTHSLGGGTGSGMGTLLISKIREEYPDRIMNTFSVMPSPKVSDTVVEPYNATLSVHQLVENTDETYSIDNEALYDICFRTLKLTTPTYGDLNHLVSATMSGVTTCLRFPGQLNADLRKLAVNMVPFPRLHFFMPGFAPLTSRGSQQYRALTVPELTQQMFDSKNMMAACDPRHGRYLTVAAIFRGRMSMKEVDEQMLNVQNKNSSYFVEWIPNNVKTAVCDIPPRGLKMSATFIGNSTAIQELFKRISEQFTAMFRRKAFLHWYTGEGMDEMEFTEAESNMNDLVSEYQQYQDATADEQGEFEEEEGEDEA

[8] = target: Phosphatidylinositol 4-phosphate 3-kinase C2 domain-containing subunit beta (Homo sapiens) (UniProt O00750); assay: Inhibition of PIK3C2B in human SKCO1 cells at 1 uM after 4 hrs using biotin labeled VIFKCGDDLRQDMLTLQMIR probe by mass-spectrometric analysis relative to control; format: cell-based
Phosphatidylinositol 4-phosphate 3-kinase C2 domain-containing subunit beta (Homo sapiens), sequence (O00750 whole entry, the tested form may be a part): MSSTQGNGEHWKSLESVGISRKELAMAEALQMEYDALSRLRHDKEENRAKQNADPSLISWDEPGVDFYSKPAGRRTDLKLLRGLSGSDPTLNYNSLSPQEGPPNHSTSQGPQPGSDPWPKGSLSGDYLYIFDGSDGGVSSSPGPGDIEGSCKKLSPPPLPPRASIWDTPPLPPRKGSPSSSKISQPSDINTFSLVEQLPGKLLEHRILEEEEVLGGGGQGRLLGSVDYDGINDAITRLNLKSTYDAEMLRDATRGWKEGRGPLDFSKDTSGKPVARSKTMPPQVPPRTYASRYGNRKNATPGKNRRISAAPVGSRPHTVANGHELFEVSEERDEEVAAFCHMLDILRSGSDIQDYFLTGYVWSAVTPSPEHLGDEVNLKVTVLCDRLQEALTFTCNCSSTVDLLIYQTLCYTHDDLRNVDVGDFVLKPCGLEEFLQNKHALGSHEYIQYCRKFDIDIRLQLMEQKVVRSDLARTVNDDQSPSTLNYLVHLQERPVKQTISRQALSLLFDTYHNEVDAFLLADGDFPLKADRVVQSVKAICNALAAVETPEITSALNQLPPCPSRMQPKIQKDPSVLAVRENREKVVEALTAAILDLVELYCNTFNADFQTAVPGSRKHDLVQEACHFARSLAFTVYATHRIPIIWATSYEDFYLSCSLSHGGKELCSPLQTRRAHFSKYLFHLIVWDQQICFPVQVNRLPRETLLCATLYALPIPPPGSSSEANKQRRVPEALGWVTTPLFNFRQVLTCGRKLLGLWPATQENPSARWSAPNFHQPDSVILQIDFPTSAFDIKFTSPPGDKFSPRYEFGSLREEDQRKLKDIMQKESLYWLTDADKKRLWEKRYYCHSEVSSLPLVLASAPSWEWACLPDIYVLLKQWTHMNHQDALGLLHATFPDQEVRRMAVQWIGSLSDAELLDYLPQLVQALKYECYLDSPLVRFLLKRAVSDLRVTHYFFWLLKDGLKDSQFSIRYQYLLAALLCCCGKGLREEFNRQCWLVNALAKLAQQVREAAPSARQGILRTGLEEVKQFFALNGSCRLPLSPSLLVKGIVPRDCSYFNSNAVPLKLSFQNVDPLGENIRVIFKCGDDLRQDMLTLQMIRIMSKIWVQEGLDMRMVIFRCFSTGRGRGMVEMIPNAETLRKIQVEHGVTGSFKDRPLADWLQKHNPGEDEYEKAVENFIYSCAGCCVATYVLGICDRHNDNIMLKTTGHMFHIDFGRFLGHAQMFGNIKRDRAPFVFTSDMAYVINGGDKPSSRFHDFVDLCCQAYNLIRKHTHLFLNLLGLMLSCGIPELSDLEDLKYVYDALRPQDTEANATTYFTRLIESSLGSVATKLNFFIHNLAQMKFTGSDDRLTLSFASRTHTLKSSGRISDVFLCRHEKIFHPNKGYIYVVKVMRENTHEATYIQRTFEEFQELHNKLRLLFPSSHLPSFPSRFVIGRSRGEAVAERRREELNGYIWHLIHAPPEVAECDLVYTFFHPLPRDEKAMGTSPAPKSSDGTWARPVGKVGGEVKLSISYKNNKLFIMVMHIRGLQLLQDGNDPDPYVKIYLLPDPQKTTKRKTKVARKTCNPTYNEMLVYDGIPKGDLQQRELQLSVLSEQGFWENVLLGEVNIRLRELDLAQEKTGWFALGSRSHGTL

[9] = target: T3, Dual specificity mitogen-activated protein kinase kinase 5 (Homo sapiens) (UniProt Q13163); assay: Inhibition of human MEK5 (98 to 448 residues) expressed in mammalian expression system assessed as enzyme activity at 10 uM by KINOMEScan assay relative to control; parameters: scale not given: the % may be the effect or the level left
T3 sequence (whole entry): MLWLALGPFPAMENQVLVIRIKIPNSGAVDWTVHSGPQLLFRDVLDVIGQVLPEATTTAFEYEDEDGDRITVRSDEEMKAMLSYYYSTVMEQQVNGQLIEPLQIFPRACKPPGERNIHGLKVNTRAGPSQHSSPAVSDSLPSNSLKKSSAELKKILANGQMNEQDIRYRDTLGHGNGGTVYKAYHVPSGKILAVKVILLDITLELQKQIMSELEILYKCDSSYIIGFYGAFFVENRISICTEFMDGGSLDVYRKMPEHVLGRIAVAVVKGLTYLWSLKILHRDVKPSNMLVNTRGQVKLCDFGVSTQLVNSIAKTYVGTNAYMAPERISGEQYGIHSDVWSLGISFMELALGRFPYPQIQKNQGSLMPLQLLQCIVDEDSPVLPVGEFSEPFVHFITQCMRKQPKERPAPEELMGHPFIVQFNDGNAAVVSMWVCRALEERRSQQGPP
Method in brief: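 In vitro ATP-site competition binding assay across a panel of 456 kinases, with compound tested at 1 and 10 μM.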

Nuclear pore complex protein Nup155 (Homo sapiens), sequence (O75694 whole entry, one chain of several): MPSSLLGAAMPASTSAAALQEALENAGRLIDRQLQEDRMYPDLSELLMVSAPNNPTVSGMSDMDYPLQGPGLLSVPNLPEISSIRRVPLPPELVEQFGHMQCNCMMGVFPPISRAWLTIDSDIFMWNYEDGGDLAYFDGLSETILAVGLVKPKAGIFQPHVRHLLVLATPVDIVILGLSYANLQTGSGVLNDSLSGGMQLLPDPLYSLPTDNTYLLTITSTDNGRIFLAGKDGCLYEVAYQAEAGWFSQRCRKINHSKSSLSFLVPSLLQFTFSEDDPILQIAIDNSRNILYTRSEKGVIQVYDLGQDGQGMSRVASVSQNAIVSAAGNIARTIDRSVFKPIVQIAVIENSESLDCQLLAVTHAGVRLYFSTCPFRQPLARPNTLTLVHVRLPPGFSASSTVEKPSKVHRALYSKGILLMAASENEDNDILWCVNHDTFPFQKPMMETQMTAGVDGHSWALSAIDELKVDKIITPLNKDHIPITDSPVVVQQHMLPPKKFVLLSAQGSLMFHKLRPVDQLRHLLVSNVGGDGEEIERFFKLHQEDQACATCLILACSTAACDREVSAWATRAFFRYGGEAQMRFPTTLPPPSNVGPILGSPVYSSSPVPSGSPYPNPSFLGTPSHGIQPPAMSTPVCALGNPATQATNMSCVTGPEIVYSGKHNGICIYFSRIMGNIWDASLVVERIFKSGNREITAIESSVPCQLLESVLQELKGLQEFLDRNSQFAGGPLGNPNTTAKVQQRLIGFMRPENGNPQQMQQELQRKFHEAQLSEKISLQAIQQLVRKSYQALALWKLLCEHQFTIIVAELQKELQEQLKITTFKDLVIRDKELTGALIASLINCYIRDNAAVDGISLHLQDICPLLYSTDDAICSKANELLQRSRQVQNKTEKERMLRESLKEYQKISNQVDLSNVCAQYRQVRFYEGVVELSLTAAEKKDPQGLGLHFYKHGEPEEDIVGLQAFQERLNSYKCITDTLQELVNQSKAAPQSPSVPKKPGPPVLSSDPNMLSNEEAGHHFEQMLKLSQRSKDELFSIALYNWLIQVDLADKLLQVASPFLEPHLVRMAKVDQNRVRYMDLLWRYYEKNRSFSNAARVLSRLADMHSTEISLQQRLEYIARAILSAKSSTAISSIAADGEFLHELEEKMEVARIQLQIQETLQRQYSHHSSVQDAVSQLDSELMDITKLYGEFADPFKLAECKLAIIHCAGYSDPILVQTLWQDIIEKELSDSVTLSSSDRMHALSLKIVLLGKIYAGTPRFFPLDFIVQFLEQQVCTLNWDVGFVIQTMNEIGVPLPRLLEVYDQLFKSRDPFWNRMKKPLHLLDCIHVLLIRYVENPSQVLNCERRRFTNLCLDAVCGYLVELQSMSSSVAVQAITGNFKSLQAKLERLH

C=CC(=O)Nc1ccccc1Nc1nc(Nc2ccc(N3CCN(CCOCCOCCOCCNC(=O)CCCC[C@@H]4SC[C@@H]5NC(=O)N[C@@H]54)CC3)cc2)ncc1Cl
Activity [1]: Active
Activity [2]: Active
Activity [3]: Active
Activity [4]: Active
Activity [5]: Active
Activity [6]: Active
Activity (Plastin-2 (Homo sapiens)): Active
Activity [7]: Active

COc1cc(O)c2c(c1)/C=C/C[C@H](O)[C@H](O)C(=O)/C=C\C[C@H](C)OC2=O
inhibition [8]: 8.3%
Activity [9]: 0.1%
